GAA850 FXN act: activators of GAA850 frataxin (FXN) promoter; activation, % at 6 µM; 360,000 compounds, 0.56% hits; HEK293 lucGAA850 FXN promoter luciferase reporter, 24 h; percent of 10 µM SAHA response;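 active = activation above the average of all compounds screened plus 3 SD, cutoff fixed separately per campaign, cut at about 7.5% in these data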;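 note: 0% = DMSO wells and 100% = 10 µM SAHA wells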
proCasp7 act: counter-screen: procaspase-7 (human) activation; P55210; recombinant procaspase-7, Ac-DEVD-pNA absorbance 405 nm; D23A/D198A/D206A triple mutant, cannot self-cleave; scale: DMSO 0, 5 µM enzyme 100; activation, % at 8.5 µM; 330,000 compounds, 0.093% hits;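 active = percent activation above the screen-wide mean plus 3 SD, cut at about 25% in these data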
Target sequence (P55210 whole entry D23A/D198A/D206A): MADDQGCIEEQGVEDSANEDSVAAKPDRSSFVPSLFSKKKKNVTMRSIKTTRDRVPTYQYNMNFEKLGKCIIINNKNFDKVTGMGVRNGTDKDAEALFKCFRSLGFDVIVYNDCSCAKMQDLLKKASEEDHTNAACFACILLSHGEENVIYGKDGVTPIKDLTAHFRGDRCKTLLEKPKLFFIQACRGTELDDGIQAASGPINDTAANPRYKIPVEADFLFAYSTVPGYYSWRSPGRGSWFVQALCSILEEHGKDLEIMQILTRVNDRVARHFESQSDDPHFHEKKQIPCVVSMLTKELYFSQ
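Replicates: singlicate. Assay system: Procaspase-7 triple mutant (PC-7 D3A). Signal: 405 nm absorbance of p-nitroaniline. Times: 1 h preincubation, 2 h reaction. Buffer or medium: Zinc-free HEPES pH 7.4 with 300 mM NaCl, 0.01% Triton X-100. Also added: DEVD-pNA substrate. Benchmarks: DMSO wells as 0%, DMSO with 5 µM added PC-7 as 100%.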
Rce1 inhib: blocks yeast Ras-converting enzyme; Q03530; yeast membranes, quenched prenylated peptide cleavage fluorescence; calls only; 290,000 compounds, 0.27% hits; AID 2563;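 active = fall in fluorescence gain of 50% or more versus controls, with final raw signal at or below 3038400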;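 note: plate controls were neutral control wells for no effect and wells lacking membranes for full effect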
pCIP destab: p/CIP protein destabilization. Q05BA5. F442A p/CIP-EGFP cells, EGFP fluorescence, 16 h. decrease of EGFP signal, % at 10 µM. 290,000 compounds, 0.01% hits;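 active = EGFP signal decrease of at least 30% at 10 µM or well 3 SD below plate mean, unless failing retest; inactive = the rest, including hits failing retest or dose response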
Hep lipid drop: modulators of hepatic lipid droplet formation; inhibition, % at 6.5 µM; AID 1656; AML12 mouse hepatocytes, oleate lipid droplets, BODIPY imaging; 240,000 compounds, 0.4% hits;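 active = lipid droplet intensity inhibited by at least 50%, with more than 500 cells counted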
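Material – mouse AML12 hepatocyte cell line, fixed after treatment · Compound dosing – one dose, 6.5 µM compound · Times – compound with oleate, overnight · Measured by – Image-based BODIPY and DAPI two-channel analysis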
proCasp3 act: activators of human procaspase-3. P42574. recombinant procaspase-3 D3A, Ac-DEVD-pNA absorbance 405 nm. activation, % at 8.5 µM. 330,000 compounds, 0.11% hits. AID 463141;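 active = activation above the mean of all tested compounds plus 3 SD, cut at about 21% in these data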;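 note: 0% = DMSO alone and 100% = DMSO wells spiked with extra 5 µM PC-3 D3A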
Target sequence (P42574 whole entry D9A/D28A/D175A): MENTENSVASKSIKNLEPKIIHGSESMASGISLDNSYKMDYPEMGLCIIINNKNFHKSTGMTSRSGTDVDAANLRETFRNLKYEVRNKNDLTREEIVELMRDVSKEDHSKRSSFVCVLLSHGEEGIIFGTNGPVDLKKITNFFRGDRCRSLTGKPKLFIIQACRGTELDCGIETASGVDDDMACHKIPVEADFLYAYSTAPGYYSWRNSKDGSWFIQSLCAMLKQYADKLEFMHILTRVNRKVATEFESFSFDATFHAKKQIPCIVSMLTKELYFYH
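Compound: 8.5 µM single point, 0.8% DMSO / Material: Autoprocessing-dead procaspase-3 D3A mutant enzyme / Timing: 1 h preincubation plus 2 h reaction at 25 °C / Medium: Zinc-free HEPES/NaCl buffer with 0.01% Triton X-100 at pH 7.4 / Technique: 405 nm absorbance of p-nitroaniline, reads at 0 and 120 min / Repeats: one well per compound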
procasp7 triplic: counter-screen: procaspase-7 (human) activation in triplicate; recombinant procaspase-7, Ac-DEVD-pNA absorbance; asp23/198/206-to-Ala mutant, cannot self-cleave; activation, % at 8.5 µM; 210 tested, under 10 active; shares compounds with proCasp3 act;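 active = mean activation above a set limit taken from an earlier procaspase-7 screen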;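 note: 0% = DMSO wells and 100% = DMSO plus 5 µM procaspase-7 enzyme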
procasp3 conf: procaspase-3 (human) activation, confirmed; shares compounds with proCasp3 act; recombinant PC-3 D3A, Ac-DEVD-pNA absorbance 405 nm; 100% is higher-enzyme control; activation, % at 8.5 µM; 210 compounds, 10% hits;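 active = mean activation above a set limit carried over from the earlier primary screen, cut at about 22% in these data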
PC3 D3A act: counter-screen: procaspase-3 (human) activation; shares compounds with proCasp7 act; recombinant PC-3 D3A, Ac-DEVD-pNA absorbance 405 nm; aspartates 9, 28, 175 changed to alanine; 100% = enzyme control; activation, % at 8.5 µM; 290 tested, under 10 active; AID 493114;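 active = mean percent activation across triplicates above a set limit taken from the earlier primary procaspase-3 screen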;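 note: 0% = DMSO wells and 100% = DMSO wells with 5 µM added PC-3 D3A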
PC7 dual conf: procaspase-7 (human) activation, dual activator confirmation; shares compounds with proCasp7 act; recombinant procaspase-7, Ac-DEVD-pNA absorbance 405 nm; D23A/D198A/D206A mutant that cannot self-cleave; activation, % at 8.5 µM; 290 tested, under 10 active;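 active = mean activation above a set limit carried over from the earlier primary screen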;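 note: 0% = DMSO only and 100% = DMSO with added 5 µM PC-7 enzyme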
GAA30 FXN cntr: activates GAA30 frataxin promoter, counter-screen for GAA850 activators | shares compounds with GAA850 FXN act | HEK293 lucGAA30 FXN promoter luciferase, 24 h; DMSO = 0%, 5 µM ipriflavone = 100% | activation, % at 6 µM | 1,900 compounds, 66% hits | AID 588350;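 active = mean activation above the mean of solvent-only control wells plus 3 SD, cut at about 22% in these data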;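 note: counterscreen of GAA850 promoter hits where activity marks nonselective or luminescence artifacts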
FXN GAA850 conf: GAA850 FXN promoter activation confirmation. AID 588351. HEK293 lucGAA850 FXN promoter luciferase reporter, 24 h; 100% = activation by SAHA. activation, % at 6 µM. shares compounds with GAA850 FXN act. 1,900 compounds, 86% hits;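 active = mean activation above a set limit taken from the primary screen, cut at about 8% in these data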;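 note: 0% = DMSO wells and 100% = 10 µM SAHA wells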
An asterisk follows results filed as active; i = inactive; x = not tested or not shown. Compounds with a hit are over-represented: about 1.2% of the library has one in this group of screens.

SMILES	GAA850 FXN act	proCasp7 act	Rce1 inhib	pCIP destab	Hep lipid drop	proCasp3 act	procasp7 triplic	procasp3 conf	others
COc1ccc(C)cc1NC(=O)CN1C(=O)COc2ccc(S(=O)(=O)N3CCCCCC3)cc21	-1.2	5.8	i	3.4	-2.8	4.6	x	x
CCNC(=O)C1(C)CCN(C(=O)c2cccc3ccccc23)C1 (centres undefined)	0.1	x	x	x	x	x	x	x
C#CCn1c2ccccc2c2nc3ccccc3nc21	6.2	-3.3	i	-17.7	x	8.5	x	x
CC(C)OC(=O)CSc1ncnc2c1cnn2Cc1ccccc1	-2.4	1.4	i	-3.2	x	129.1*	2.2	1.1
COc1ccc(S(=O)(=O)NCCc2ccc(F)cc2)cc1	0.9	2.1	i	-5.1	5.4	8.4	x	x
CCN(C(=O)c1cnc(OC)cc1C(F)(F)F)c1ccc(Cl)cc1	-1.2	-4.3	i	-8.7	-38.9	27.1*	2.6	5.2
N#Cc1c(-c2ccccc2Cl)c2c([nH]c1=O)-c1ccccc1OC2	0.5	3.8	i	-6.0	-44.2	25.9*	-21.5	-14.4
Cc1c(CCC(=O)NC2CC2)c(=O)oc2cc(O)ccc12	15.4*	16.6	i	1.6	-1.5	22.9*	-20.7	-12.6	GAA30 FXN cntr=20.3;FXN GAA850 conf=11.4*
CC(=O)Nc1nc(C)c(C(C)=O)s1	0.0	-11.8	i	15.6	-4.1	24.5*	3.9	3.7
Cc1c(C)n2c(SCC(=O)N3CCCCCC3)nnc2[nH]c1=O	0.1	8.9	i	x	x	22.6*	0.8	2.7
Fc1cccc(F)c1/C=C/c1ccc2ccccc2n1	8.0*	-1.0	i	9.5	-33.8	4.6	x	x	GAA30 FXN cntr=107.8*;FXN GAA850 conf=34.0*
Cc1ccc(S(=O)(=O)c2cc3ccccc3nc2N)cc1	-0.7	2.3	i	3.0	-0.1	23.6*	6.6	-1.1
N#Cc1c(-c2ccncc2)cc(-c2ccc(F)cc2)nc1N	6.1	2.4	i	-5.1	-4.9	-3.2	x	x
O=C(N/N=C/c1ccccc1[N+](=O)[O-])c1cccs1	4.7	-0.2	i	0.1	-2.7	-6.7	x	x
CC1(C)Cc2c(cnn2-c2ccccc2)C(NC(=O)CCCn2cncn2)C1 (centres undefined)	4.1	x	i	-28.2	-16.8	x	x	x
COc1ccc(-c2ccc(=O)n(Cc3cc(=O)n4ccccc4n3)n2)cc1	8.1*	-5.0	i	2.6	24.9	-3.0	x	x	GAA30 FXN cntr=20.3;FXN GAA850 conf=8.8*
CCCCNC(=O)C1(C)CCN1C(=O)c1cc(-c2cccs2)oc1C (centres undefined)	-2.7	x	x	x	x	x	x	x
Cc1nc(SCC(=O)Nc2nc3ccccc3s2)c(C#N)c(C)c1C	-16.2	-3.3	i	9.0	16.6	29.0*	-14.1	-6.7
COc1ccc(-c2nc3ccc(N4CCCC4)cc3c(=O)[nH]2)cc1OC	-3.2	-5.0	i	-19.7	x	31.4*	-19.8	-9.9
CCCc1nnc(SCC(=O)Nc2ccc(NC(C)=O)cc2)n1-n1cccc1	-1.5	-0.4	i	x	x	-9.8	x	x
CCCCCOc1ccc(NC2=CC(=O)CCC2)cc1	2.3	21.2	i	1.8	6.1	23.8*	0.2	4.5
CCCCCCCCN1[C@@H](CC(=O)O)c2ccc(C(F)(F)F)cc2S1(=O)=O	-0.3	-1.0	i	x	x	40.1*	0.9	3.1
CCN(CCN(C)C)C(=O)c1ccc2c(c1NCCO)C(=O)c1ccccc1C2=O	0.4	2.8	i	-7.7	21.9	-0.1	x	x
O=C(Cc1ccc(NC(=O)C2CCN(C(=O)C3CCC3)CC2)cc1)Nc1ccc(C(=O)N2CCOCC2)cc1	-0.5	x	x	x	x	x	x	x
CCOc1ncccc1C(=O)OCC(=O)N1CCC(C)CC1	2.3	3.2	x	x	x	6.2	x	x
SMILES	GAA850 FXN act	proCasp7 act	Rce1 inhib	pCIP destab	Hep lipid drop	proCasp3 act	procasp7 triplic	procasp3 conf	others
Brc1ccc(-c2nn3c(-c4ccco4)nnc3s2)o1	-1.4	-4.4	i	-1.0	x	23.1*	-16.6	-11.7
CC(=O)c1ccc(OCCNS(=O)(=O)c2ccc(-n3cnnn3)c(C)c2)cc1	1.1	-3.6	i	-12.1	-8.6	-6.2	x	x
Oc1ccc(N=Cc2ccc(-c3cccs3)s2)cc1	-8.1	23.5	i	-5.0	x	35.2*	-21.8	-12.4
CN(C)c1ccc(C(=O)c2ccc(O)cc2O)cc1	1.4	-69.6	i	8.3	14.5	-25.3	x	x
CCN(CCCNc1cc2c(c(N)c1S(=O)(=O)O)C(=O)c1ccccc1C2=O)c1ccccc1	-0.8	x	x	x	x	x	x	x
CCCCNC(=O)NC1(C(F)(F)F)Oc2ccccc2O1	1.7	-1.7	i	-3.1	3.5	4.3	x	x
O=C(NCC(c1cccs1)N1CCOCC1)c1cc2ccccc2oc1=O (centres undefined)	-0.6	1.8	x	x	x	2.3	x	x
CCOC(=O)C1(CCCc2ccccc2)CCN(C(=O)c2cc(C)nn2CC)CC1	-0.9	-11.3	i	-7.2	-20.3	23.1*	2.6	5.1
O=C(NC12CC3CC(CC(C3)C1)C2)N(Cc1ccccc1)Cc1ccncc1	10.3*	7.2	i	-9.2	x	58.6*	4.1	6.7	GAA30 FXN cntr=13.0;FXN GAA850 conf=13.2*
CC1(C)CC(=O)C2=C(C1)c1c(ccc3ccccc13)NC2c1ccc(Br)o1 (centres undefined)	1.4	16.0	i	7.2	3.5	29.4*	31.0*	3.6
N#Cc1c(-c2ccccc2)cc2nc3ccccc3n2c1N	7.1	13.7	i	-6.2	-18.9	30.6*	-11.2	-13.5

High-throughput results (PubChem BioAssay)
